# Measurements reported in ChEMBL document CHEMBL1131092, “Prodrugs of anthracyclines for use in antibody-directed enzyme prodrug therapy” (J Med Chem, 1998).
# Tests used:
# L1210 = test: Inhibitory activity was measured against murine L1210 leukemia cells.; type: functional, cell-based; conditions: Mus musculus
# Outline: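 Exponentially growing L1210 cells in RPMI were exposed to a range of concentrations for 72 h (37 °C, 5% CO2), with quadruplicate wells and medium-only controls. MTT (2.5 mg/mL in PBS) was added at 65 h, and formazan was dissolved in DMSO after 7 more h. IC50 is 50% growth inhibition versus untreated control; replicate CV <15%.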
# [1] = Half life period at 200 ug/mL concentration of prodrug in the presence of 0.1 ug/mL Beta-glucuronidase (Escherichia coli) in phosphate buffer; conditions: in vitro
# Escherichia coli = test: Half life period at 200 ug/mL concentration of prodrug in the presence of 1 ug/mL Beta-glucuronidase (Escherichia coli) in phosphate buffer; conditions: in vitro
SMILES,IC50 (L1210) [µM],T1/2 [1] [min],T1/2 (Escherichia coli) [min]
COc1cccc2c1C(=O)c1c(O)c3c(c(O)c1C2=O)C[C@@](O)(C(=O)CO)C[C@@H]3O[C@H]1C[C@@H](NC(=O)OCc2ccc(O[C@@H]3O[C@@H](C(=O)O)[C@@H](O)[C@H](O)[C@@H]3O)c([N+](=O)[O-])c2)[C@H](O)[C@H](C)O1,2.21,37,
COC(=O)[C@@H]1O[C@@H](Oc2ccccc2COC(=O)N[C@@H]2C[C@H](O[C@H]3C[C@](O)(C(C)=O)Cc4c(O)c5c(c(O)c43)C(=O)c3c(OC)cccc3C5=O)O[C@@H](C)[C@H]2O)[C@@H](OC(C)=O)[C@@H](OC(C)=O)[C@@H]1OC(C)=O,5.5,,
COc1cccc2c1C(=O)c1c(O)c3c(c(O)c1C2=O)C[C@@](O)(C(=O)CO)C[C@@H]3O[C@H]1C[C@@H](NC(=O)OCc2ccc(O[C@@H]3O[C@@H](C(=O)O)[C@@H](O)[C@H](O)[C@@H]3O)c(F)c2)[C@H](O)[C@H](C)O1,8.8,26,
COc1cccc2c1C(=O)c1c(O)c3c(c(O)c1C2=O)C[C@@](O)(C(C)=O)C[C@@H]3O[C@H]1C[C@H](N)[C@H](O)[C@H](C)O1 [DAUNORUBICIN],0.03,,

# Now from value to compound:
IC50 (L1210) [µM],T1/2 [1] [min],T1/2 (Escherichia coli) [min],SMILES
16.6,216,,COc1cccc2c1C(=O)c1c(O)c3c(c(O)c1C2=O)C[C@@](O)(C(=O)CO)C[C@@H]3O[C@H]1C[C@@H](NC(=O)OCc2cc([N+](=O)[O-])ccc2O[C@@H]2O[C@@H](C(=O)O)[C@@H](O)[C@H](O)[C@@H]2O)[C@H](O)[C@H](C)O1
31,30,,COc1cccc2c1C(=O)c1c(O)c3c(c(O)c1C2=O)C[C@@](O)(C(=O)CO)C[C@@H]3O[C@H]1C[C@@H](NC(=O)OCc2cc(F)ccc2O[C@@H]2O[C@@H](C(=O)O)[C@@H](O)[C@H](O)[C@@H]2O)[C@H](O)[C@H](C)O1
17,55,,COc1cccc2c1C(=O)c1c(O)c3c(c(O)c1C2=O)C[C@@](O)(C(=O)CO)C[C@@H]3O[C@H]1C[C@@H](NC(=O)OCc2ccc(O[C@@H]3O[C@@H](C(=O)O)[C@@H](O)[C@H](O)[C@@H]3O)c(Cl)c2)[C@H](O)[C@H](C)O1
16.6,> 240,30,COc1cccc2c1C(=O)c1c(O)c3c(c(O)c1C2=O)C[C@@](O)(C(=O)CO)C[C@@H]3O[C@H]1C[C@@H](NC(=O)OCc2cc(Cl)ccc2O[C@@H]2O[C@@H](C(=O)O)[C@@H](O)[C@H](O)[C@@H]2O)[C@H](O)[C@H](C)O1
> 10,,,COc1cccc2c1C(=O)c1c(O)c3c(c(O)c1C2=O)C[C@@](O)(C(C)=O)C[C@@H]3O[C@H]1C[C@@H](NC(=O)OCc2ccc(O[C@@H]3O[C@@H](C(=O)O)[C@@H](O)[C@H](O)[C@@H]3O)cc2)[C@H](O)[C@H](C)O1
